Measurements from ChEMBL document CHEMBL2069213, “Synthesis and evaluation of small libraries of triazolylmethoxy chalcones, flavanones and 2-aminopyrimidines as inhibitors of mycobacterial FAS-II and PknG” (Bioorg Med Chem, 2012).
Calls of active or inactive are those of the source. The calls are words filed in the database; no cut-off is given here.

What was measured:
[1] = target: Serine/threonine-protein kinase PknG (Mycobacterium tuberculosis) (UniProt P9WI73); experiment: Inhibition of Mycobacterium tuberculosis recombinant PKnG expressed in Escherichia coli BL21 (DE3) cells using myelin basic protein substrate at 100 uM by luciferase activity based ADP-Glo-luminescent kinase assay
Serine/threonine-protein kinase PknG (Mycobacterium tuberculosis), sequence (P9WI73 whole entry): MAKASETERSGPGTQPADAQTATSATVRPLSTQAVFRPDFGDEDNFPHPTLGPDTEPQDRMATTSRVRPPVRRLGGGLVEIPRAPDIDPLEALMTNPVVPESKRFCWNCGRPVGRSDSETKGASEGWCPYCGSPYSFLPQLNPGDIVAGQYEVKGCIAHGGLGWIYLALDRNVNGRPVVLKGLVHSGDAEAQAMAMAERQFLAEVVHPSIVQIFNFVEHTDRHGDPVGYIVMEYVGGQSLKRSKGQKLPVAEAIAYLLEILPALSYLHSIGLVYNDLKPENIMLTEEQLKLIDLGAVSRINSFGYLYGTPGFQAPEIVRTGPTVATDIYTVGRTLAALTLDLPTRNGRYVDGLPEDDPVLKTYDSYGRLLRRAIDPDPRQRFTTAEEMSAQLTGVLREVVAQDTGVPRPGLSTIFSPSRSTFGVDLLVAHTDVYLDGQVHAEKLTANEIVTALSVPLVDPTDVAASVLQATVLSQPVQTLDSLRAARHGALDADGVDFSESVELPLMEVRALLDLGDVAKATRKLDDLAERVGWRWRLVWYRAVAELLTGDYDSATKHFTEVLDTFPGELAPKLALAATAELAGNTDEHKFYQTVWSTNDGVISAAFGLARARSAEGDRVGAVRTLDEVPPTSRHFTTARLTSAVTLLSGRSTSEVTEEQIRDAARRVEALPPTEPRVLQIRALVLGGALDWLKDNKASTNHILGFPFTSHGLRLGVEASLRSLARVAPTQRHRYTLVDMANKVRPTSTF
Method in brief: (§1)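 6-His-PknG from M. tuberculosis genomic DNA cloned into pTriEx4, expressed in E. coli with 0.8 mM IPTG 4 h at 37 °C, purified by Ni2+-NTA then size exclusion. Compounds dissolved in DMSO; assayed with myelin basic protein substrate; ADP formed measured by ADP-Glo luminescence; AX20017 positive control; dose-response series.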

Mycolicibacterium aurum [2] = experiment: Growth inhibition of Mycobacterium aurum expressing Mycobacterium tuberculosis H37Rv kas operon in fusion Escherichia coli lacZ gene at 100 uM incubated for 12 hrs; assay type: functional; conditions: read-out: GI
Mycolicibacterium aurum [3] = experiment: Growth inhibition of Mycobacterium aurum expressing Mycobacterium tuberculosis H37Rv kas operon in fusion Escherichia coli lacZ gene at 50 uM incubated for 12 hrs; assay type: functional; conditions: read-out: GI
Mycolicibacterium aurum [4] = experiment: Inhibition of FAS2 in recombinant Mycobacterium aurum expressing hsp60 promoter in fusion Escherichia coli lacZ gene assessed as increase in beta-galactosidase activity at 50 uM incubated for 12 hrs by lacZ reporter gene assay
Mycolicibacterium aurum [5] = experiment: Inhibition of FAS2 in recombinant Mycobacterium aurum expressing Mycobacterium tuberculosis H37Rv kas operon in fusion Escherichia coli lacZ gene assessed as increase in beta-galactosidase activity at 50 uM incubated for 12 hrs by lacZ reporter gene assay
Method in brief: (§2)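 Cells washed, sonicated in PBS pH 7.2; equal Bradford-quantified protein incubated with ONPG (4 mg/ml) 30 min at 37 °C, stopped with Na2CO3, read at 410 nm. Triplicates, experiment repeated twice; isoniazid positive control.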

[6] = Toxicity against macrophages incubated for 48 hrs by resazurin dye reduction assay; assay type: cell-based, Macrophage
Method in brief: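 Macrophages from subconfluent monolayers seeded ~1 × 10^6 cells/well in RPMI-1640; compounds 100 to 12.5 µM, 48 h at 37 °C, 5% CO2; resazurin added for 4 h, fluorescence 535/590 nm read against untreated wells as % viability; CC50 taken from viability-versus-concentration plot; triplicates.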

Mycolicibacterium aurum [7] = experiment: Inhibition of FAS2 in recombinant Mycobacterium aurum expressing hsp60 promoter in fusion Escherichia coli lacZ gene assessed as increase in beta-galactosidase activity at 100 uM incubated for 12 hrs by lacZ reporter gene assay
Mycolicibacterium aurum [8] = experiment: Inhibition of FAS2 in recombinant Mycobacterium aurum expressing Mycobacterium tuberculosis H37Rv kas operon in fusion Escherichia coli lacZ gene assessed as increase in beta-galactosidase activity at 100 uM incubated for 12 hrs by lacZ reporter gene assay; method in brief: as §2
[9] = target: Serine/threonine-protein kinase PknG (Mycobacterium tuberculosis) (UniProt P9WI73); experiment: Inhibition of Mycobacterium tuberculosis recombinant PKnG expressed in Escherichia coli BL21 (DE3) cells using myelin basic protein substrate at 50 uM by luciferase activity based ADP-Glo-luminescent kinase assay; method in brief: as §1
[10] = target: Serine/threonine-protein kinase PknG (Mycobacterium tuberculosis) (UniProt P9WI73); experiment: Inhibition of Mycobacterium tuberculosis recombinant PKnG expressed in Escherichia coli BL21 (DE3) cells using myelin basic protein substrate at 12.5 uM by luciferase activity based ADP-Glo-luminescent kinase assay; method in brief: as §1
[11] = target: Serine/threonine-protein kinase PknG (Mycobacterium tuberculosis) (UniProt P9WI73); experiment: Inhibition of Mycobacterium tuberculosis recombinant PKnG expressed in Escherichia coli BL21 (DE3) cells using myelin basic protein substrate at 3.125 uM by luciferase activity based ADP-Glo-luminescent kinase assay; method in brief: as §1
[12] = target: Serine/threonine-protein kinase PknG (Mycobacterium tuberculosis) (UniProt P9WI73); experiment: Inhibition of Mycobacterium tuberculosis recombinant PKnG expressed in Escherichia coli BL21 (DE3) cells using myelin basic protein substrate at 25 uM by luciferase activity based ADP-Glo-luminescent kinase assay; method in brief: as §1
[13] = target: Serine/threonine-protein kinase PknG (Mycobacterium tuberculosis) (UniProt P9WI73); experiment: Inhibition of Mycobacterium tuberculosis recombinant PKnG expressed in Escherichia coli BL21 (DE3) cells using myelin basic protein substrate at 6.25 uM by luciferase activity based ADP-Glo-luminescent kinase assay; method in brief: as §1

SMILES | inhibition [1] [%] | inhibition of growth at 100 µM (Mycolicibacterium aurum [2]) [%] | inhibition of growth at 50 µM (Mycolicibacterium aurum [3]) [%] | also measured
C#CCOc1ccc(-c2cc(-c3ccc(OCc4cn(CCCCCC)nn4)cc3O)nc(N)n2)cc1 | 17 | – | – | –
CC(C)c1ccc(C2CC(=O)c3ccc(OCc4cn(Cc5ccc(Br)cc5)nn4)cc3O2)cc1 (stereo unspecified) | – | 72.5 | 31 | –
O=C1CC(c2ccc(Cl)cc2)Oc2cc(OCc3cn(Cc4ccccc4)nn3)ccc21 (stereo unspecified) | – | 79.8 | 46.9 | –
CC(C)c1ccc(/C=C/C(=O)c2ccc(OCc3cn(Cc4ccc(Br)cc4)nn3)cc2O)cc1 | – | 17.8 | 0 | –
O=C(/C=C/c1ccccc1)c1ccc(OCc2cn(Cc3ccccc3)nn2)cc1O | – | 88 | 49.9 | inhibition (Mycolicibacterium aurum [4]): inactive; inhibition (Mycolicibacterium aurum [5]): Active; CC50 at 48 h [6]: 80 µM; inhibition (Mycolicibacterium aurum [7]): inactive; inhibition (Mycolicibacterium aurum [8]): Active
Nc1nc(-c2ccc(OCc3cn(Cc4ccccc4)nn3)cc2O)cc(-c2c(F)cccc2Cl)n1 | 12 | – | – | –
CCCCCCn1cc(COc2ccc3c(c2)OC(c2ccccc2)CC3=O)nn1 (stereo unspecified) | – | 70.2 | 19 | –
CC(C)c1ccc(-c2cc(-c3ccc(OCc4cn(Cc5ccc(Br)cc5)nn4)cc3O)nc(N)n2)cc1 | 5 | – | – | –
Nc1nc(-c2ccc(Br)cc2)cc(-c2ccc(OCc3cn(Cc4ccc(Br)cc4)nn3)cc2O)n1 | 19 | – | – | inhibition [9]: 0%; inhibition [10]: 0%; inhibition [11]: 5%; inhibition [12]: 0%; inhibition [13]: 0%
CC(C)c1ccc(/C=C/C(=O)c2ccc(OCc3cn(Cc4ccccc4)nn3)cc2O)cc1 | – | 12.7 | 0 | –
CCCCCCn1cc(COc2ccc(C(C)=O)c(O)c2)nn1 | – | 91.8 | 93.1 | inhibition (Mycolicibacterium aurum [5]): inactive; inhibition (Mycolicibacterium aurum [8]): inactive
CCCCCCn1cc(COc2ccc(-c3cc(-c4cccc5ccccc45)nc(N)n3)c(O)c2)nn1 | 11 | – | – | –
O=C1CC(c2ccccc2)Oc2cc(OCc3cn(Cc4ccc(Br)cc4)nn3)ccc21 (stereo unspecified) | – | 66.1 | 15.8 | –
Nc1nc(-c2ccccc2)cc(-c2ccc(OCc3cn(Cc4ccc(Br)cc4)nn3)cc2O)n1 | 41 | – | – | inhibition [9]: 17%; inhibition [10]: 0%; CC50 at 48 h [6]: > 100 µM; inhibition [12]: 9%
CC(=O)c1ccc(OCc2cn(Cc3ccc(Br)cc3)nn2)cc1O | – | 73.7 | 70.4 | inhibition (Mycolicibacterium aurum [5]): inactive; inhibition (Mycolicibacterium aurum [8]): inactive
CCCCCCn1cc(COc2ccc3c(c2)OC(c2ccc(C(C)C)cc2)CC3=O)nn1 (stereo unspecified) | – | 56.4 | 34.1 | –
COc1ccc(-c2cc(-c3ccc(OCc4cn(Cc5ccccc5)nn4)cc3O)nc(N)n2)cc1 | 43 | – | – | inhibition [9]: 43%; inhibition [10]: 10%; CC50 at 48 h [6]: 42.7 µM; inhibition [11]: 6%; inhibition [12]: 9%; inhibition [13]: 0%
O=C(/C=C/c1cccc2ccccc12)c1ccc(OCc2cn(Cc3ccc(Br)cc3)nn2)cc1O | – | 63.2 | 0 | –
CCCCCCn1cc(COc2ccc(-c3cc(-c4ccc(C(C)C)cc4)nc(N)n3)c(O)c2)nn1 | 5 | – | – | –
CCCCCCn1cc(COc2ccc(C(=O)/C=C/c3ccc(C(C)C)cc3)c(O)c2)nn1 | – | 31.4 | 0 | –
Nc1nc(-c2ccccc2)cc(-c2ccc(OCc3cn(Cc4ccccc4)nn3)cc2O)n1 | 29 | – | – | inhibition [9]: 37%; inhibition [10]: 18%; CC50 at 48 h [6]: 76.5 µM; inhibition [11]: 5%; inhibition [12]: 14%; inhibition [13]: 4%
Nc1nc(-c2ccc(OCc3cn(Cc4ccccc4)nn3)cc2O)cc(-c2cccc3ccccc23)n1 | 35 | – | – | inhibition [9]: 25%; inhibition [10]: 11%; CC50 at 48 h [6]: 71.3 µM; inhibition [11]: 0%; inhibition [12]: 7%; inhibition [13]: 9%
CCCCCCn1cc(COc2ccc(C(=O)/C=C/c3ccc(Br)cc3)c(O)c2)nn1 | – | 76.5 | 69.6 | inhibition (Mycolicibacterium aurum [5]): inactive; CC50 at 48 h [6]: > 100 µM; inhibition (Mycolicibacterium aurum [8]): inactive

SMILES | inhibition [1] [%] | inhibition of growth at 100 µM (Mycolicibacterium aurum [2]) [%] | inhibition of growth at 50 µM (Mycolicibacterium aurum [3]) [%] | also measured
COc1ccc(/C=C/C(=O)c2ccc(OCc3cn(Cc4ccccc4)nn3)cc2O)cc1 | – | 68.7 | 25.5 | –
C#CCOc1ccc(C(C)=O)c(O)c1 | – | 35.6 | 2 | –
O=C(/C=C/c1ccc(Br)cc1)c1ccc(OCc2cn(Cc3ccc(Br)cc3)nn2)cc1O | – | 28 | 11.6 | –
CCCCCCn1cc(COc2ccc(-c3cc(-c4ccc(OC)cc4)nc(N)n3)c(O)c2)nn1 | 4 | – | – | –
CCCCCCn1cc(COc2ccc(C(=O)/C=C/c3cccc4ccccc34)c(O)c2)nn1 | – | 18.8 | 5.5 | –
O=C(/C=C/c1ccc(Cl)cc1)c1ccc(OCc2cn(Cc3ccccc3)nn2)cc1O | – | 28 | 11.6 | –
CCCCCCn1cc(COc2ccc(-c3cc(-c4c(F)cccc4Cl)nc(N)n3)c(O)c2)nn1 | 11 | – | – | –
CCCCCCn1cc(COc2ccc(-c3cc(-c4ccc(Cl)cc4)nc(N)n3)c(O)c2)nn1 | 43 | – | – | inhibition [9]: 0%; CC50 at 48 h [6]: 30.3 µM; inhibition [11]: 0%; inhibition [12]: 0%; inhibition [13]: 0%
Nc1nc(-c2ccc(Cl)cc2)cc(-c2ccc(OCc3cn(Cc4ccccc4)nn3)cc2O)n1 | 53 | – | – | inhibition [10]: 5%; CC50 at 48 h [6]: 66.6 µM; inhibition [11]: 4%; inhibition [12]: 19%; inhibition [13]: 5%
O=C1CC(c2ccccc2)Oc2cc(OCc3cn(Cc4ccccc4)nn3)ccc21 (stereo unspecified) | – | 74.8 | 27 | –
C#CCOc1ccc(/C=C/C(=O)c2ccc(OCc3cn(CCCCCC)nn3)cc2O)cc1 | – | 56 | 39.6 | –
CCCCCCn1cc(COc2ccc(C(=O)/C=C/c3ccccc3)c(O)c2)nn1 | – | 57.7 | 16.8 | –
CCCCCCn1cc(COc2ccc(C(=O)/C=C/c3ccc(OC)cc3)c(O)c2)nn1 | – | 44.7 | 6.2 | –
C#CCOc1ccc(/C=C/C(=O)c2ccc(OCc3cn(Cc4ccccc4)nn3)cc2O)cc1 | – | 22 | 0 | –
CCCCCCn1cc(COc2ccc(C(=O)/C=C/c3ccc(Cl)cc3)c(O)c2)nn1 | – | 59 | 6.1 | –
O=C1CC(c2ccc(Br)cc2)Oc2cc(OCc3cn(Cc4ccc(Br)cc4)nn3)ccc21 (stereo unspecified) | – | 70.6 | 50 | inhibition (Mycolicibacterium aurum [5]): inactive; CC50 at 48 h [6]: 87.5 µM; inhibition (Mycolicibacterium aurum [8]): inactive
CC(=O)c1ccc(OCc2cn(Cc3ccccc3)nn2)cc1O | – | 75.9 | 23.7 | inhibition (Mycolicibacterium aurum [5]): inactive; inhibition (Mycolicibacterium aurum [8]): inactive
O=C(/C=C/c1cccc2ccccc12)c1ccc(OCc2cn(Cc3ccccc3)nn2)cc1O | – | 51.6 | 2.6 | –
Nc1nc(-c2ccc(OCc3cn(Cc4ccc(Br)cc4)nn3)cc2O)cc(-c2cccc3ccccc23)n1 | 34 | – | – | inhibition [9]: 3%; inhibition [10]: 0%; CC50 at 48 h [6]: > 100 µM; inhibition [11]: 0%; inhibition [12]: 0%; inhibition [13]: 2%
O=C(/C=C/c1c(F)cccc1Cl)c1ccc(OCc2cn(Cc3ccccc3)nn2)cc1O | – | 74.5 | 17.6 | –
NC(=O)C1=C(NC(=O)C2CC2)CC2=C1CCCC2 | – | – | – | inhibition [9]: 24%; inhibition [10]: 12%; inhibition [12]: 22%
CC(C)c1ccc(-c2cc(-c3ccc(OCc4cn(Cc5ccccc5)nn4)cc3O)nc(N)n2)cc1 | 28 | – | – | inhibition [9]: 16%; inhibition [10]: 0%; CC50 at 48 h [6]: > 100 µM; inhibition [11]: 0%; inhibition [12]: 0%; inhibition [13]: 0%
